Test results taken from paper PMC3756293 (Translational Psychiatry, 2013).
“Also recorded” adds a separate entry of the source. Where two headings read alike, the source gives them in different places.

How the values were obtained:
[1] = Plasma pharmacokinetics of ABT-384 and metabolites after five daily doses; type: in vivo, human
[2] = CSF pharmacokinetics of ABT-384 and acid metabolite after five daily doses; type: in vivo, human; settings: for CSF levels as percent of the free plasma levels / CSF levels as percent of the total plasma levels: 1-50 mg QD for 5 days; for CSF/free plasma exposure ratio: across the dose range tested (1-50 mg QD)
How it was run: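 Two subjects received 50 mg QD for 5 days. CSF was drawn by catheter before dosing, every 30 min for 8 h, and at 9, 12, 16 and 24 h. Other subjects were sampled hourly during the D4 cortisol infusions plus set post-dose times. Parent and acid metabolite were measured by validated HPLC–MS with D6 stable-label internal standards, injected directly without online solid-phase extraction.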

[3] = biological target: T1, 11-beta-hydroxysteroid dehydrogenase type 1 (HSD-1) (Homo sapiens, UniProt P28845); type: in vivo; settings: regimens of 1-50 mg ABT-384 QD for 5 days, spot urine
T1 sequence (P28845 whole entry): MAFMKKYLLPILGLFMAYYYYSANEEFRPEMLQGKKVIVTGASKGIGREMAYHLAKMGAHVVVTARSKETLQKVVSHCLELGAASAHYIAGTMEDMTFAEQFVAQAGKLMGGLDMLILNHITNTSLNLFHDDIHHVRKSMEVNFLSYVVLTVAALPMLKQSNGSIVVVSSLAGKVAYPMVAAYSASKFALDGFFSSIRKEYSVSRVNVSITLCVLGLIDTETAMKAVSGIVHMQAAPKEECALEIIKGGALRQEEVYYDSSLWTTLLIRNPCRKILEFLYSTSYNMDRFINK

[4] = biological target: T1, 11-beta-hydroxysteroid dehydrogenase type 1 (HSD-1); type: in vivo
How it was run: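 During primed continuous D4 cortisol infusions after five daily doses, plasma was collected hourly. Labeled cortisol and cortisone were measured by mass spectrometry, and the plasma D3 cortisol/D3 cortisone ratio served as a measure of total-body HSD-1 activity.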

[5] = biological target: T1, 11-beta-hydroxysteroid dehydrogenase type 1 (HSD-1); assay: Peripheral HSD-1 inhibition: 1-; type: in vivo
How it was run: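 Plasma was sampled hourly during two 8 h D4 cortisol infusions on Days 5–6, after 5 days of once-daily dosing. Inhibition = 1 − (plasma D3 cortisol/plasma D4 cortisol), where 1 approximates the steady-state ratio seen in untreated control subjects. Values are given per time point across both infusions (16 time points).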

[6] = biological target: T1, 11-beta-hydroxysteroid dehydrogenase type 1 (HSD-1); type: in vivo; remark: listed apart in the source
[7] = Safety and tolerability in the clinical study; type: in vivo, human
How it was run: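 This open-label, single-site multiple-dose study ran 1–50 mg QD for 5 days. Subjects were confined from Day −1 until at least 48 h after CSF catheter removal, and adverse events were recorded until 30 days after the last dose.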

HSD-1 = HSD-1 (Homo sapiens, UniProt P28845); assay: HSD-1 binding and dissociation kinetics in vitro; settings: data on file
HSD-1, sequence (P28845 whole entry): as above

[8] = Preclinical tissue distribution, liver relative to plasma; type: in vivo; settings: rats; data on file
[9] = as above; type: in vivo; settings: monkeys; data on file
[10] = biological target: T1, 11-beta-hydroxysteroid dehydrogenase type 1 (HSD-1); settings: cited from earlier work
[11] = 1 mg ABT-384 QD for 7 days; cited from earlier work
[12] = daily doses up to 100 mg, healthy volunteers and elderly subjects; cited from earlier work
[13] = 1-50 mg ABT-384 QD for 5 days, healthy men

With `CC(C)(C(=O)NC1C2CC3CC1CC(C(N)=O)(C3)C2)N1CCN(c2ccc(C(F)(F)F)cn2)CC1` (centres unmarked) [ABT-384] the “time to peak levels in the plasma” value ([1]; after last dose on Day 5, 1-50 mg QD) was 1.5 to 3 h, the “plasma Cmax at which full peripheral HSD-1 inhibition was observed” value ([1]; man) was about 2 ng/mL and the “CSF levels as percent of the free plasma levels” value [2] was 10–50%. For the same compound, the “CSF levels as percent of the total plasma levels” value [2] was 0.3–1%, the “CSF/free plasma exposure ratio” value [2] was “less than 0.5” and the “time to peak levels in the CSF” value ([2]; after last dose on Day 5) was 2.5 to 5 h. For the same compound, the “hepatic HSD-1 inhibition” value [3] was “full hepatic HSD-1 inhibition”, the “peripheral HSD-1 inhibition” value ([4]; 1 mg QD, each hour from 33 to 40 h after the last dose) was 81–87% and the “peripheral HSD-1 inhibition” value ([4]; ABT-384 1 mg daily, five daily doses, up to 40 h after last dose) was at least 81%. The “peripheral HSD-1 inhibition” value ([4]; ABT-384 regimens ⩾2 mg daily, five daily doses, up to 40 h after last dose) was at least 88%, the “HSD-1 inhibition predicted from plasma Cmax” value ([4]; plasma Cmax ~2 ng ml^−1, assuming reversible inhibition, in the absence of preferential tissue distribution) was about 60% and the “peripheral HSD-1 inhibition” value ([5]; 1 mg regimen, at 40 h after the last dose) was about 86%. For the same compound, the “peripheral HSD-1 inhibition” value ([5]; 1 mg regimen, each of eight time points up to 8 h after the last dose) was about 90%, the “peripheral HSD-1 inhibition” value ([5]; 2, 10 and 50 mg QD, each of 16 time points up to 40 h after the last dose) was 91–93% and the “CNS HSD-1 inhibition (CNS formation of D3 cortisol)” value ([6]; 1 mg ABT-384 QD for 5 days) was “partial but substantial CNS HSD-1 inhibition; also recorded: Reduced CNS D3 cortisol formation”. For the same compound, the “intrinsic CSF D3 cortisol compared with the level attained in the absence of study drug” value ([6]; 1 mg regimen, hours 4-8 of each D4 cortisol infusion) was “approximately two- to three-fold lower”, the “CNS HSD-1 inhibition (CNS formation of D3 cortisol)” value ([6]; 2-50 mg ABT-384 QD for 5 days, through 40 h after the last dose) was “full CNS HSD-1 inhibition; also recorded: essentially complete CNS HSD-1 inhibition; also recorded: Complete blockade of D3 cortisol formation in the CNS” and the “minimum daily dose to achieve full CNS HSD-1 inhibition” value ([6]; QD dosing) was at most 2 mg. The “adrenocorticotropic hormone or cortisol values above normal” value [7, 13] was “No subject showed adrenocorticotropic hormone or cortisol values above normal”, the “changes of clinical laboratory tests, vital signs or electrocardiography parameters” value [7, 13] was “No clinically significant changes” and the “deaths, serious adverse events, discontinuations due to adverse events” value [7, 13] was “No deaths, other serious adverse events or discontinuations due to adverse events occurred”. For the same compound, the tolerability ([7]; regimens of 1-50 mg ABT-384 QD for 5 days) was “well tolerated”, the “binding to and dissociation from HSD-1” value (HSD-1) was “rapid binding to, and very slow dissociation from; also recorded: rapid binding, slow dissociation kinetics” and the “distribution to the liver relative to the plasma” value [8] was “preferentially distributes to the liver”. The “distribution to the liver relative to the plasma” value [9] was “preferentially distributes to the liver”, the “decrease of ratio of urine cortisol metabolites to cortisone metabolite” value ([10]; 1-100 mg ABT-384 QD for 7 days, 24-h urine collection) was 87–97% and the “hepatic HSD-1 inhibition” value ([10]; regimens from 1 mg daily (1 mg QD for 7 days)) was “fully inhibited hepatic HSD-1; also recorded: full hepatic HSD-1 inhibition for 24 h”. The “mean plasma Cmax” value [11] was 9.41 ng/mL and the tolerability [12] was “generally well tolerated”.

For `O=C(O)C(O)(c1cccs1)c1cccs1` [Acid Metabolite], the “mean acid metabolite/parent AUC0-24 ratio in plasma” value ([1]; plasma) was under 20%, the “mean acid metabolite/parent Cmax ratio in plasma” value ([1]; plasma) was under 10% and the “mean metabolite/parent Cmax ratio” value ([1]; plasma, 1-50 mg QD for 5 days) was 6–9%. The “CSF levels as percent of the free plasma levels” value [2] was 110–150%, the “CSF levels as percent of the total plasma levels” value [2] was 3–4% and the “mean acid metabolite/parent AUC0-24 ratio in CSF” value ([2]; CSF) was 70–90%. For the same compound, the “mean acid metabolite/parent Cmax ratio in CSF” value ([2]; CSF) was about 40%, the “CSF/free plasma exposure ratio” value [2] was “greater than 1” and the “mean plasma Cmax” value [11] was 0.31 ng/mL.
